The source of these data is ChEMBL document CHEMBL1132381, “Pyrrolidine-3-carboxylic acids as endothelin antagonists. 4. Side chain conformational restriction leads to ET(B) selectivity” (J Med Chem, 1999).

The target in the first experiment is T1, Endothelin receptor type B (Homo sapiens, UniProt P24530).
T1 sequence (P24530 whole entry): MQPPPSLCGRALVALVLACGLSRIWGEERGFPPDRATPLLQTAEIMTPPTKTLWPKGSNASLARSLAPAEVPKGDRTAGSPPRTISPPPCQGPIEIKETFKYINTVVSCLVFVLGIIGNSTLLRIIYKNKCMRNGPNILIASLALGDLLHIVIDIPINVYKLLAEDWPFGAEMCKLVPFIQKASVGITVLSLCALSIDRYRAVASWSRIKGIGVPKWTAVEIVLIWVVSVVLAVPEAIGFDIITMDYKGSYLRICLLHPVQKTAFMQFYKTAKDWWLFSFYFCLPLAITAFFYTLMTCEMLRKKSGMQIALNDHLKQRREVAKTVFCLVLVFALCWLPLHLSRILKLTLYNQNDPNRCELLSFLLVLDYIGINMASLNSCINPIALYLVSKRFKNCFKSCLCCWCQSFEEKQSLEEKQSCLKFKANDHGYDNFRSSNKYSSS
The experiment can be described thus: Binding affinity towards human Endothelin B receptor (hET -B).
Take `COc1ccc([C@H]2[C@H](C(=O)O)[C@@H](c3ccc4c(c3)OCO4)CN2CC(=O)Nc2cc(C)cc(C)c2)cc1`: the IC50 worked out at 2700 nM.
Molecule `CCOc1ccc([C@H]2[C@H](C(=O)O)[C@@H](c3ccc4c(c3)OCO4)CN2CC(=O)Nc2c(CC)cccc2CC)cc1` (stereo in doubt; 31) [listing 1 of 2 here] showed an IC50 of 3.6 nM.
`CCc1cccc(C)c1NC(=O)CN1C[C@H](c2ccc3c(c2)OCO3)[C@@H](C(=O)O)[C@@H]1c1ccc(OC)cc1` gave a half-inhibitory concentration (IC50) of 4 nM.
`COc1ccc([C@H]2[C@H](C(=O)O)[C@@H](c3ccc4c(c3)OCO4)CN2CC(=O)Nc2c(OC)cccc2OC)cc1` had a half-maximal inhibitory concentration (IC50) of 57 nM.
`COc1ccc([C@H]2[C@H](C(=O)O)[C@@H](c3ccc4c(c3)OCO4)CN2CC(=O)Nc2ccc(C)cc2C)cc1` showed an IC50 of 74 nM. The IC50 values of the last two molecules are within 1.5-fold of each other.
`COc1ccc([C@H]2[C@H](C(=O)O)[C@@H](c3ccc4c(c3)OCO4)CN2CC(=O)Nc2cc(C)ccc2C)cc1`: the IC50 came to 82 nM.
`CCc1cc(C(=O)O)cc(CC)c1NC(=O)CN1C[C@H](c2ccc3c(c2)OCO3)[C@@H](C(=O)O)[C@@H]1c1ccc(OC)cc1` returned a half-maximal inhibitory concentration (IC50) of 44 nM. This IC50 is about 1.9-fold lower than that of the molecule before.
Same read-out and setting: the result for `CCc1cccc(CC)c1NC(=O)CN1C[C@H](c2ccc3c(c2)OCO3)[C@@H](C(=O)O)[C@@H]1c1ccc(OCCOC)cc1` (stereo in doubt; 34) [listing 1 of 2 here] reads 1.1 nM; that for `COc1ccc([C@H]2[C@H](C(=O)O)[C@@H](c3ccc4c(c3)OCO4)CN2CC(=O)Nc2cccc(C)c2C)cc1`, 81 nM.

In another experiment the target is T2, Endothelin-1 receptor (Homo sapiens, UniProt P25101).
T2 sequence (P25101 whole entry): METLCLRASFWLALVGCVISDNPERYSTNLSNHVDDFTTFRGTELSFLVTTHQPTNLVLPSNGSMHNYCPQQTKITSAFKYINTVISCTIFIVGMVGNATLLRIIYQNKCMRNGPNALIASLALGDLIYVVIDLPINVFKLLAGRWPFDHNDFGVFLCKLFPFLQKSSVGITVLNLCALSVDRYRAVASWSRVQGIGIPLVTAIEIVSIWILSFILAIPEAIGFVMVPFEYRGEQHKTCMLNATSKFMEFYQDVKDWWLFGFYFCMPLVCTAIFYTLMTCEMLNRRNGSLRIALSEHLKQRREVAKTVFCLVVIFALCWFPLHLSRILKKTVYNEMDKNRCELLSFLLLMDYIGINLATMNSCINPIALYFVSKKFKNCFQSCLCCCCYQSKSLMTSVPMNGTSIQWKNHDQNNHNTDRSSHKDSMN
The experiment is described as follows: Binding affinity towards human Endothelin A receptor (hET -A).
In the case of `COc1ccc([C@H]2[C@H](C(=O)O)[C@@H](c3ccc4c(c3)OCO4)CN2CC(=O)Nc2cc(C)cc(C)c2)cc1`, the IC50 is 160 nM. This counts as sub-micromolar.
`CCOc1ccc([C@H]2[C@H](C(=O)O)[C@@H](c3ccc4c(c3)OCO4)CN2CC(=O)Nc2c(CC)cccc2CC)cc1` (stereo in doubt; 31) [listing 1 of 2 here] had a half-inhibitory concentration (IC50) of 910 nM.
For `CCc1cccc(C)c1NC(=O)CN1C[C@H](c2ccc3c(c2)OCO3)[C@@H](C(=O)O)[C@@H]1c1ccc(OC)cc1`, the half-maximal inhibitory concentration (IC50) turned out to be 15 nM.
`COc1ccc([C@H]2[C@H](C(=O)O)[C@@H](c3ccc4c(c3)OCO4)CN2CC(=O)Nc2c(OC)cccc2OC)cc1` had a half-maximal inhibitory concentration (IC50) of 16 nM.
For the molecule `COc1ccc([C@H]2[C@H](C(=O)O)[C@@H](c3ccc4c(c3)OCO4)CN2CC(=O)Nc2ccc(C)cc2C)cc1`, the half-maximal inhibitory concentration (IC50) stood at 25 nM. Against the preceding molecule, the IC50 is about 1.6-fold higher.
Regarding `COc1ccc([C@H]2[C@H](C(=O)O)[C@@H](c3ccc4c(c3)OCO4)CN2CC(=O)Nc2cc(C)ccc2C)cc1`, the IC50 is 33 nM.
For the molecule `CCc1cc(C(=O)O)cc(CC)c1NC(=O)CN1C[C@H](c2ccc3c(c2)OCO3)[C@@H](C(=O)O)[C@@H]1c1ccc(OC)cc1`, the half-maximal inhibitory concentration (IC50) is 840 nM. This IC50 is about 25-fold higher than that of the molecule before.
`CCc1cccc(CC)c1NC(=O)CN1C[C@H](c2ccc3c(c2)OCO3)[C@@H](C(=O)O)[C@@H]1c1ccc(OCCOC)cc1` (stereo in doubt; 34) [listing 1 of 2 here] registered a half-inhibitory concentration (IC50) of 4200 nM.
In turn, `COc1ccc([C@H]2[C@H](C(=O)O)[C@@H](c3ccc4c(c3)OCO4)CN2CC(=O)Nc2cccc(C)c2C)cc1` registered a half-inhibitory concentration (IC50) of 16 nM. Against the preceding molecule, the IC50 is about 260-fold lower.

In the next experiment the target is Endothelin receptor, ET-A/ET-B (Homo sapiens) (UniProt P24530+P25101). The experiment can be described thus: Ratio of binding affinity towards hETA to hETB. The class given is protein assay. The method, boiled down:
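Ratio of IC50 values from two CHO membrane binding assays. Both run 3 h at 25 °C over 11 concentrations, 10^-10 to 10^-5 M, in duplicate, with at least 2 determinations each.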
Consider `CCCOc1ccc([C@H]2[C@H](C(=O)O)[C@@H](c3ccc4c(c3)OCO4)CN2CC(=O)Nc2c(CC)cccc2CC)cc1` (stereo in doubt; 38), for which the Ratio came to 1300.
As to `CCc1cccc(CC)c1NC(=O)CN1C[C@H](c2ccc3c(c2)OCO3)[C@@H](C(=O)O)[C@@H]1c1ccc(OCCOC)cc1` (stereo in doubt; 34) [listing 2 of 2 here], the Ratio worked out at 4000.
Turning to `COc1ccc([C@H]2[C@H](C(=O)O)[C@@H](c3ccc4c(c3)OCO4)CN2CC(=O)Nc2cc(C)cc(C)c2)cc1`, the Ratio stood at 0.06.
`CCc1cccc(C)c1NC(=O)CN1C[C@H](c2ccc3c(c2)OCO3)[C@@H](C(=O)O)[C@@H]1c1ccc(OC)cc1`: the Ratio came out at 4.
On to `COc1ccc([C@H]2[C@H](C(=O)O)[C@@H](c3ccc4c(c3)OCO4)CN2CC(=O)Nc2c(OC)cccc2OC)cc1`, for which the Ratio came out at 0.3.
Turning to `CCOc1ccc([C@H]2[C@H](C(=O)O)[C@@H](c3ccc4c(c3)OCO4)CN2CC(=O)Nc2c(CC)cccc2CC)cc1` (stereo in doubt; 31) [listing 2 of 2 here], the Ratio was found to be 250.
Regarding `COc1ccc([C@H]2[C@H](C(=O)O)[C@@H](c3ccc4c(c3)OCO4)CN2CC(=O)Nc2ccc(C)cc2C)cc1`, the Ratio was 0.3.
The same measure, in the same setting: the result for `CCCOc1ccc([C@H]2[C@H](C(=O)O)[C@@H](c3ccc4c(c3)OCO4)CN2CC(=O)Nc2c(CC)cccc2CC)cc1` (stereo in doubt; 32) reads 820; that for `COc1ccc([C@H]2[C@H](C(=O)O)[C@@H](c3ccc4c(c3)OCO4)CN2CC(=O)Nc2cc(C)ccc2C)cc1`, 0.4.
As for `CCc1cc(C(=O)O)cc(CC)c1NC(=O)CN1C[C@H](c2ccc3c(c2)OCO3)[C@@H](C(=O)O)[C@@H]1c1ccc(OC)cc1`, the Ratio stood at 19.
In the case of `CCOc1ccc([C@H]2[C@H](C(=O)O)[C@@H](c3ccc4c(c3)OCO4)CN2CC(=O)Nc2c(CC)cccc2CC)cc1` (stereo in doubt; 37), the Ratio worked out at 280.
For the molecule `CCc1cccc(CC)c1NC(=O)CN1C[C@H](c2ccc3c(c2)OCO3)[C@@H](C(=O)O)[C@@H]1c1ccc(OCCOC)cc1` (stereo in doubt; 39), the Ratio is 4400.
As to `CCc1cccc(CC)c1NC(=O)CN1C[C@H](c2ccc3c(c2)OCO3)[C@@H](C(=O)O)[C@@H]1c1ccc(OC)cc1` (stereo in doubt; 36), the Ratio came to 330.
On the same count and under the same terms, then `COc1ccc([C@H]2[C@H](C(=O)O)[C@@H](c3ccc4c(c3)OCO4)CN2CC(=O)Nc2cccc(C)c2C)cc1`, with 0.2; and `CCc1cccc(CC)c1NC(=O)CN1C[C@H](c2ccc3c(c2)OCO3)[C@@H](C(=O)O)[C@@H]1c1ccc(OC)cc1` (stereo in doubt; 19), with 32.

In another experiment the test system is Rattus norvegicus. The experiment can be described thus: Oral bioavailability in rat.
Molecule `CCc1cccc(CC)c1NC(=O)CN1C[C@H](c2ccc3c(c2)OCO3)[C@@H](C(=O)O)[C@@H]1c1ccc(OCCOC)cc1` (stereo in doubt; 39) had a bioavailability of 9%.
